Tests used:
[1] = biological target: T1, Prostaglandin G/H synthase 2 (Homo sapiens, UniProt P35354)
T1 sequence (P35354 whole entry): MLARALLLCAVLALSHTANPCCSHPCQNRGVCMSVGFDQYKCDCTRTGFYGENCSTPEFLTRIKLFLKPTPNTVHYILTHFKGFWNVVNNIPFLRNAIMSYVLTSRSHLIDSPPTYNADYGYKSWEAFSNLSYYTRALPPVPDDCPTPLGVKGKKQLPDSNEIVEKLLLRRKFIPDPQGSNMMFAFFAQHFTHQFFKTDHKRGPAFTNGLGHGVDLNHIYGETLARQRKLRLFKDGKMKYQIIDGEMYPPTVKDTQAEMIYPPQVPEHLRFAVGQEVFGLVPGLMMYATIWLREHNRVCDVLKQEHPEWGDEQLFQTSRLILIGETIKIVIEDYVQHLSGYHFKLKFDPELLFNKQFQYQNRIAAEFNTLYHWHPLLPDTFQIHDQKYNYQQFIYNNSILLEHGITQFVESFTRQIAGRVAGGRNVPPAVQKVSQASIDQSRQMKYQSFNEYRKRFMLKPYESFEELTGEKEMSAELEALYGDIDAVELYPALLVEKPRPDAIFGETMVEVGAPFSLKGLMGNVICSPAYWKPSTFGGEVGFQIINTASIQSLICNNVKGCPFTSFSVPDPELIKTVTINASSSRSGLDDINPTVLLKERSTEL

[2] = biological target: Prostaglandin G/H synthase 1 (Homo sapiens, UniProt P23219); assay: Inhibition of COX1 in human whole blood assessed as TxB2 production after 1 hr; type: tissue-based
Prostaglandin G/H synthase 1, sequence (P23219 whole entry): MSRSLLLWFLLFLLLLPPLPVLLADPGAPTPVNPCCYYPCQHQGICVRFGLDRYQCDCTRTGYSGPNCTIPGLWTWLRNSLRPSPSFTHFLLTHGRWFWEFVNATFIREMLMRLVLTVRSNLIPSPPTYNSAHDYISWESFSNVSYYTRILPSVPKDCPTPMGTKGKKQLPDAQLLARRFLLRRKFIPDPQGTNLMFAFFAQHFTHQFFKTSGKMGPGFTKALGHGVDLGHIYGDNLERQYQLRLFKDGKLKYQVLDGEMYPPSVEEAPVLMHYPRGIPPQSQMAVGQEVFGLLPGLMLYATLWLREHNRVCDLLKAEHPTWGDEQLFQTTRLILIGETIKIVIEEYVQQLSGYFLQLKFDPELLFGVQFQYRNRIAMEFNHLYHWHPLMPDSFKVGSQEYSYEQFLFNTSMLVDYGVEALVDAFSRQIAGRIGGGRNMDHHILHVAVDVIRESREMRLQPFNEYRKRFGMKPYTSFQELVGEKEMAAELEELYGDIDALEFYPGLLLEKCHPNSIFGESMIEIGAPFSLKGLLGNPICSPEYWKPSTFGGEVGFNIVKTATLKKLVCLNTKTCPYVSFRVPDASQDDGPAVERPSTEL

[3] = Stability in human whole blood at 100 uM after 24 hrs; type: ADME, tissue-based; conditions: read-out: Stability
Summary of the method: (§1)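 Compound incubated at 37 ± 0.5 °C in human serum or human whole blood. Aliquots taken at set times were diluted 1:2 with acetonitrile containing 0.1% TFA to deproteinize, then sonicated, vortexed, centrifuged 15 min at 2150 × g and filtered.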

Rattus norvegicus [4] = organism: Rattus norvegicus; assay: Vasodilation of phenylephrine-induced contraction in Wistar rat aorta in the presence of ODQ; type: functional
Summary of the method: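 Rat aortic strips (male Wistar, 180-200 g) were equilibrated 120 min. 1 μM ODQ (sGC inhibitor) was added to the bath 5 min before contraction with 1 μM L-phenylephrine. At plateau, cumulative vasodilator concentrations were added. Isometric relaxation was recorded and given as EC50 ± SE (μM).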

[5] = Stability in human serum at 100 uM after 24 hrs; type: ADME, cell-free; conditions: read-out: Stability
Summary of the method: as §1

Rattus norvegicus [6] = organism: Rattus norvegicus; assay: Vasodilation of phenylephrine-induced contraction in Wistar rat aorta; type: functional
Summary of the method: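 Thoracic aortic strips from male Wistar rats (180-200 g) were equilibrated 120 min and precontracted with 1 μM L-phenylephrine. At plateau, cumulative concentrations of vasodilator were added, with DMSO as vehicle. Relaxation was recorded isometrically and reported as EC50 ± SE (μM).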

Rattus norvegicus [7] = organism: Rattus norvegicus; assay: Vasodilation of phenylephrine-induced contraction in Wistar rat aorta in the presence of HbO2; type: functional

`NS(=O)(=O)c1ccc(-n2cnc(Cl)c2-c2ccc(OCCCO)c(F)c2)cc1` gave an IC50 [1] of over 100 µM and an IC50 [2] of over 100 µM.
With `NS(=O)(=O)c1ccc(-n2cnc(Cl)c2-c2ccc(OCCO[N+](=O)[O-])c(F)c2)cc1` the remaining at 24 h, 100 µM [3] was 58.8%, the EC50 (Rattus norvegicus [4]) was 12 µM and the remaining at 24 h, 100 µM [5] was over 98%. For the same molecule, the IC50 [2] was over 100 µM and the EC50 (Rattus norvegicus [6]) was 0.051 µM.
For `COc1ccc(-c2c(Cl)ncn2-c2ccc(S(C)(=O)=O)cc2)cc1F`, the EC50 (Rattus norvegicus [4]) was 24 µM, the IC50 [1] was 0.09 µM and the IC50 [2] was 5.8 µM.
Work on `CS(=O)(=O)c1ccc(-n2cnc(Cl)c2-c2ccc(OCCO)c(F)c2)cc1` yielded an IC50 [1] of 56 µM and an IC50 [2] of over 100 µM.
`CS(=O)(=O)c1ccc(-n2cnc(Cl)c2-c2ccc(OCCCO[N+](=O)[O-])c(F)c2)cc1` showed a remaining at 24 h, 100 µM [3] of 60.6%, an EC50 (Rattus norvegicus [4]) of 6.3 µM and an IC50 [1] of 14 µM. It also gave a remaining at 24 h, 100 µM [5] of over 98%, an IC50 [2] of over 100 µM and an EC50 (Rattus norvegicus [6]) of 0.078 µM.
Molecule `COc1ccc(-c2c(Cl)ncn2-c2ccc(S(N)(=O)=O)cc2)cc1F` [CIMICOXIB] has an EC50 (Rattus norvegicus [4]) of 25 µM and an IC50 [2] of 1.9 µM.
Work on `CS(=O)(=O)c1ccc(-n2cnc(Cl)c2-c2ccc(OCC(CO[N+](=O)[O-])O[N+](=O)[O-])c(F)c2)cc1` (centres undefined) yielded a remaining at 24 h, 100 µM [3] of 43.6%, an EC50 (Rattus norvegicus [4]) of over 100 µM and an EC50 (Rattus norvegicus [7]) of 0.061 µM. For the same molecule, the IC50 [1] was 76 µM, the remaining at 24 h, 100 µM [5] was over 97% and the IC50 [2] was over 100 µM.
In the case of `NS(=O)(=O)c1ccc(-n2cnc(Cl)c2-c2ccc(OCCO)c(F)c2)cc1`, the IC50 [1] is reported as 20 µM and the IC50 [2] is reported as over 100 µM.
`NS(=O)(=O)c1ccc(-n2cnc(Cl)c2-c2ccc(OCCCO[N+](=O)[O-])c(F)c2)cc1` showed a remaining at 24 h, 100 µM [3] of 64.1%, an EC50 (Rattus norvegicus [4]) of 18 µM and an IC50 [1] of 16 µM. The remaining at 24 h, 100 µM [5] was over 98%, the IC50 [2] was over 100 µM and the EC50 (Rattus norvegicus [6]) was 0.1 µM.
Work on `CS(=O)(=O)c1ccc(-n2cnc(Cl)c2-c2ccc(OCCCO)c(F)c2)cc1` yielded an IC50 [1] of over 100 µM and an IC50 [2] of over 100 µM.
`O=[N+]([O-])O[C@H]1CO[C@H]2[C@@H]1OC[C@H]2O[N+](=O)[O-]` [ISOSORBIDE DINITRATE] gave an EC50 (Rattus norvegicus [4]) of over 100 µM, an EC50 (Rattus norvegicus [7]) of 55 µM and an EC50 (Rattus norvegicus [6]) of 4.7 µM.
`CS(=O)(=O)c1ccc(-n2cnc(Cl)c2-c2ccc(OCCO[N+](=O)[O-])c(F)c2)cc1` gave a remaining at 24 h, 100 µM [3] of 53.3%, an EC50 (Rattus norvegicus [4]) of 6.5 µM and a remaining at 24 h, 100 µM [5] of over 98%. The IC50 [2] was over 100 µM and the EC50 (Rattus norvegicus [6]) was 0.021 µM.

From ChEMBL document CHEMBL1142971, “NO-donor COX-2 inhibitors. New nitrooxy-substituted 1,5-diarylimidazoles endowed with COX-2 inhibitory and vasodilator properties” (J Med Chem, 2007)
